The nature of series [1]: AUC (0 to infinity) in Balb/c mouse at 10 mg/kg, iv. The series is classed as ADME, organism-based. Details: time infinity, dose 10 mg/kg, route intravenous. Particulars: plasma. In outline: (§1)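 Balb/c mice dosed iv at 10 mg/kg or orally (20 or 30 mg/kg). Plasma concentration–time profiles averaged over three animals per time point. Parameters come from noncompartmental analysis. Oral AUC runs 0–5 h and iv AUC runs 0 to infinity.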

Series [2] can be described thus: Clearance in Balb/c mouse at 10 mg/kg, iv. Type of series: ADME, organism-based. Details: dose 10 mg/kg, route intravenous. The following applies: in vivo. In outline: as §1
A short description of series [3]: Metabolic stability in ICR mouse liver microsomes at 1 uM measured at 30 min in presence of NADPH. Particulars: read-out: Stability. Type of series: ADME, Microsome. The essentials: (§2)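 Test compound at 1 μM incubated with female ICR mouse liver microsomes (0.5 mg protein/mL) for 30 min at 37 °C, with or without NADPH. Result reported as % parent remaining at 30 min.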
On the technique in general: Liver microsomes are vesicles of endoplasmic reticulum, rich in cytochrome P450 enzymes.

Series [4] can be described thus: Volume of distribution at steady state in Balb/c mouse at 10 mg/kg, iv. Type of series: ADME, organism-based. The following applies: in vivo, read-out: Vdss. Details: dose 10 mg/kg, route intravenous. The essentials: as §1
The nature of series [5]: Tmax in Balb/c mouse at 30 mg/kg, po. The series is classed as ADME, organism-based. Set-up: dose 30 mg/kg, route oral. Particulars: in vivo. In outline: as §1
A short description of series [6]: Cmax in Balb/c mouse at 30 mg/kg, po. Type of series: ADME, organism-based. Details: dose 30 mg/kg, route oral. The following applies: in vivo. The essentials: as §1
Series [7] in a line: Metabolic stability in ICR mouse liver microsomes at 1 uM measured at 30 min in absence of NADPH. Type of series: ADME, Microsome. The following applies: read-out: Stability. In outline:
as §2

Series [8] in a line: Half life in Balb/c mouse at 30 mg/kg, po. Type of series: ADME, organism-based. The following applies: in vivo. Set-up: dose 30 mg/kg, route oral. In outline:
as §1

The nature of series [9]: Oral bioavailability in Balb/c mouse at 30 mg/kg. Particulars: in vivo. Type of series: ADME, organism-based. In outline:
as §1

Series [10] can be described thus: Half life in Balb/c mouse at 10 mg/kg, iv. The series is classed as ADME, organism-based. Set-up: dose 10 mg/kg, route intravenous. Particulars: in vivo. In outline: as §1
A short description of series [11]: Lipophilicity, log D of the compound. The series is classed as physicochemical. Particulars: octanol/water.
Series [12] is described as follows: Passive permeability of the compound by PAMPA. Type of series: ADME. Particulars: read-out: permeability. In outline:
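PAMPA passive diffusion with compound at a final concentration of 200 μM. Effective permeability Pe (nm/s) and membrane retention R (%) reported. Ranitidine and metoprolol served as controls.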
On the technique in general: PAMPA measures passive passage across an artificial lipid membrane.

Series [13] is described as follows: AUC (0 to 5 hrs) in Balb/c mouse at 30 mg/kg, po. Set-up: dose 30 mg/kg, route oral. Particulars: plasma. Type of series: ADME, organism-based. The essentials:
as §1

Series [14] deals with NCI-H23. Briefly: Cytotoxicity against human NCI-H23 cells assessed as growth inhibition by SRB assay. Type of series: functional. For orientation: The SRB assay estimates cell density from bound dye.
Series [15] deals with MDA-MB-231. As to the kind of experiment: Cytotoxicity against human MDA-MB-231 cells assessed as growth inhibition by SRB assay. The series is classed as functional.
The test system of series [16] is PC-3. Briefly: Cytotoxicity against human PC3 cells assessed as growth inhibition by SRB assay. Type of series: functional, cell-based.
For series [17], the system named is HCT-15. Briefly: Cytotoxicity against human HCT15 cells assessed as growth inhibition by SRB assay. Type of series: functional.
The subject of series [18] is ACHN. Briefly: Cytotoxicity against human ACHN cells assessed as growth inhibition by SRB assay. Type of series: functional.
In series [19] the test system is NUGC-3. As to the kind of experiment: Cytotoxicity against human NUGC3 cells assessed as growth inhibition by SRB assay. Type of series: functional.
Series [20] in a line: Inhibition of HDAC by fluorescence assay.
Series [21] in a line: Half life in Balb/c mouse at 20 mg/kg, po. The series is classed as ADME, organism-based. Details: dose 20 mg/kg, route oral. The following applies: in vivo. The essentials: as §1
Series [22] is described as follows: Cmax in Balb/c mouse at 20 mg/kg, po. The series is classed as ADME, organism-based. The following applies: in vivo. Details: dose 20 mg/kg, route oral. The essentials: as §1
Series [23] is described as follows: Oral bioavailability in Balb/c mouse at 20 mg/kg. The following applies: in vivo. The series is classed as ADME, organism-based. The essentials:
as §1

Series [24] in a line: AUC (0 to 5 hrs) in Balb/c mouse at 20 mg/kg, po. The series is classed as ADME, organism-based. Details: dose 20 mg/kg, route oral. The following applies: plasma. The essentials:
as §1

A short description of series [25]: Tmax in Balb/c mouse at 20 mg/kg, po. Type of series: ADME, organism-based. Set-up: dose 20 mg/kg, route oral. The following applies: in vivo. The essentials:
as §1

The nature of series [26]: Apparent permeability across apical to basolateral side in human Caco2 cells at 100 uM. Type of series: ADME, cell-based. Particulars: Caco-2.

Usually AUC(0-inf) stands for total exposure, with the tail of the curve extrapolated. Low values mean less exposure, high ones more exposure. In general, clearance refers to the volume of plasma or blood freed of the substance per unit of time. As a reminder, the Tmax is the time from dosing to the highest level. Usually Cmax stands for the peak of the concentration-time curve. For orientation: half-life means the time in which the quantity being followed falls by half. The term bioavailability denotes dose-corrected exposure relative to a reference, in per cent. Read a low bioavailability as poor availability. By logD is commonly meant lipophilicity at a set pH, counting ionised and neutral species. Higher therefore signals a more lipophilic compound. The term AUC(0-t) denotes exposure summed from dosing to a finite time, without extrapolation to infinity. `O=C(CCC1=CCN(Cc2ccc(Br)cc2)C1=O)NO`: in [1], the AUC(0-inf) is 2.33 µg·h/mL. Further, the clearance in series [2] was 4.3 L/h/kg. The remaining at 0.5 h, 1 µM in [3] amounted to 84%; in series [7], 100%. Also, the Vd in series [4] was 4.1 L/kg. Moreover, the Tmax in [5] was found to be 0.15 h. The compound further registered a Cmax in [6] of 2.71 µg/mL. Also, the results for the half-life in [8] and in [10] were 3.1 h and 2.8 h, respectively. This compound also gave a bioavailability in [9] of 44.6%. The logD in [11] is 1.26. For the same compound, the Papp in [12] is 10.2 nm/s. Also, the AUC(0-t) at 4 h in series [13] stood at 3.11 µg·h/mL.
What is called GI50 is the concentration giving 50% growth inhibition. As usually defined, the IC50 is the concentration at which inhibition is half-maximal. Read a low IC50 as greater potency in that assay. Consider `N#Cc1ccc(CN2CC=C(CCC(=O)NO)C2=O)cc1`, for which the GI50 was 2.32 µM in [14]; 5.38 µM in [15]; more than 10 µM in series [16]; more than 10 µM in series [17]; more than 10 µM in series [18]; more than 10 µM in series [19]. The same compound displayed a logD in [11] of 0.197. In [20], this compound gave an IC50 of 0.15 µM.
`O=C(CCC1=CCN(Cc2cc(C(F)(F)F)cc(C(F)(F)F)c2)C1=O)NO`: the results for the remaining at 0.5 h, 1 µM in series [3] and in series [7] were 35.7% and 40.5%, respectively. The compound also had a logD in series [11] of 2.4. For the same compound, the Papp in series [12] is 28.3 nm/s.
`O=C(CCC1=CCN(CCCCc2ccc(Cl)cc2)C1=O)NO`: the remaining at 0.5 h, 1 µM came out at 24.9% in series [3] and 34.6% in [7]. Besides, the logD in series [11] was found to be 2.17. In series [12], the Papp is 4.94 nm/s.
With `CC(C)(C)c1ccc(CN2CC=C(CCC(=O)NO)C2=O)cc1`, in series [1], the AUC(0-inf) worked out at 3.44 µg·h/mL. For the same compound, the half-life in series [21] is 13.6 h; in series [10] it was 7.8 h. In addition, the maximum concentration (Cmax) in series [22] was 0.462 µg/mL. Moreover, the clearance in series [2] was 2.9 L/h/kg. Besides, the remaining at 0.5 h, 1 µM in series [3] was found to be 58.2%; in series [7], 79%. Also, the Vd in series [4] came out at 1.6 L/kg. Also, the bioavailability in series [23] worked out at 10.7%. Besides, the GI50 in [14] is 0.42 µM; in series [15], 0.69 µM; in series [16], 1.83 µM; in series [17], 0.57 µM; in series [18], 0.86 µM; in series [19], 0.72 µM. In series [24], the AUC(0-t) at 4 h is 0.739 µg·h/mL. Also, the Tmax in series [25] is 0.25 h. This compound also yielded a logD in series [11] of 2.1. Further, the Papp in series [12] amounted to 21.9 nm/s. Moreover, half-maximal inhibition in series [20] (IC50) required 0.1 µM.
As to `O=C(CCC1=CCN(CCc2cccc([N+](=O)[O-])c2)C1=O)NO`, the GI50 in series [14] was 4.39 µM; in series [15], 3.18 µM; in series [16] it was 8.69 µM; in [17], more than 10 µM; in series [18], 5.7 µM; in series [19] it was 6.57 µM. The same compound registered a logD in series [11] of 0.633. Further, it took 1.08 µM to reach half-maximal inhibition in series [20] (IC50).
Consider `N#Cc1cccc(CN2CC=C(CCC(=O)NO)C2=O)c1`, for which the GI50 in [14] is 4.08 µM; in series [15], 3.6 µM; in [16] it was 7.92 µM; in series [17], more than 10 µM; in [18], 7.75 µM; in series [19], 4.12 µM. The logD in series [11] turned out to be 0.236. Also, in series [20], the IC50 was 0.16 µM.
As for `CC(C)(C)c1ccc(CCCN2CC=C(CCC(=O)NO)C2=O)cc1`, the remaining at 0.5 h, 1 µM in series [3] is 35.3%; in series [7] it was 57.6%. In [11], the logD is 2.7. Also, in [12], the Papp turned out to be 15 nm/s.
Regarding `O=C(CCC1=CCN(CCc2ccc([N+](=O)[O-])cc2)C1=O)NO`, the GI50 in series [14] was 7.8 µM; in series [15], 4.97 µM; in [16] it was more than 10 µM; in series [17], more than 10 µM; in series [18], 8.96 µM; in series [19] it was more than 10 µM. This compound returned a logD in [11] of 0.594. Moreover, in series [20], the IC50 was determined as 1.47 µM.
One may read the Papp A→B as how fast a substance crosses the layer from the apical side. `O=C(CCC1=CCN(Cc2ccc(F)cc2)C1=O)NO` came in with an AUC(0-inf) in series [1] of 1.28 µg·h/mL. Also, the Papp A→B at 100 µM in series [26] was determined as 78 nm/s. For the same compound, the clearance in [2] was 7.8 L/h/kg. In addition, the remaining at 0.5 h, 1 µM in series [3] amounted to 87.7%; in series [7], 91.4%. Moreover, in series [4], the Vd came to 1.8 L/kg. Besides, the Tmax in series [5] came to 0.25 h. In addition, the Cmax in series [6] amounted to 2.3 µg/mL. In addition, the GI50 is 4.67 µM in [14]; 1.94 µM in series [15]; 5.31 µM in series [16]; 4.07 µM in series [17]; 5.99 µM in [18]; 6.06 µM in series [19]. Moreover, the half-life in series [8] was 1.1 h; in series [10], 2.6 h. Besides, the bioavailability in series [9] is 30.6%. For the same compound, the logD in [11] came out at 0.571. Also, the Papp in series [12] was 19.3 nm/s. In series [20], this compound displayed an IC50 of 0.06 µM. Besides, the AUC(0-t) at 4 h in series [13] came out at 1.18 µg·h/mL.
Consider `CC(C)(C)c1ccc(CCN2CC=C(CCC(=O)NO)C2=O)cc1`, for which the remaining at 0.5 h, 1 µM came out at 38.1% in series [3] and 51% in series [7]. The compound also registered a logD in [11] of 2.25. In series [12], the Papp worked out at 65.3 nm/s.
